Assay outcomes deposited in PubChem by The Scripps Research Institute Molecular Screening Center.
SIAE primary = human SIAE inhibitors, primary screen, biochemical, fluorescence polarization, FP-Rh probe, 1536-well HTS; hit rate 0.69% among 370,000; inhibition, % at 9.66 µM; Sialate O-acetylesterase (Homo sapiens), Q9HAT2; SIAE FP-Rh probe binding;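 active means inhibition above a cutoff: mean of compounds within the control limits plus 3 SD of those, cut at about 17% in these data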;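 further: 0% = plate median of compound wells and 100% = probe without SIAE protein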
HTRA1 inh = HTRA1 serine protease inhibitors, primary screen, biochemical, fluorescence polarization, HTS; Q92743; recombinant HTRA1, FP-rhodamine activity-based probe; inhibition, % at 5.96 µM; hit rate 0.5% among 340,000; AID 504803, 2011; in the data active means inhibition above about 36%;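 further: 0% = enzyme with DMSO and 100% = wells lacking enzyme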
Target sequence (Q92743 whole entry, looked up): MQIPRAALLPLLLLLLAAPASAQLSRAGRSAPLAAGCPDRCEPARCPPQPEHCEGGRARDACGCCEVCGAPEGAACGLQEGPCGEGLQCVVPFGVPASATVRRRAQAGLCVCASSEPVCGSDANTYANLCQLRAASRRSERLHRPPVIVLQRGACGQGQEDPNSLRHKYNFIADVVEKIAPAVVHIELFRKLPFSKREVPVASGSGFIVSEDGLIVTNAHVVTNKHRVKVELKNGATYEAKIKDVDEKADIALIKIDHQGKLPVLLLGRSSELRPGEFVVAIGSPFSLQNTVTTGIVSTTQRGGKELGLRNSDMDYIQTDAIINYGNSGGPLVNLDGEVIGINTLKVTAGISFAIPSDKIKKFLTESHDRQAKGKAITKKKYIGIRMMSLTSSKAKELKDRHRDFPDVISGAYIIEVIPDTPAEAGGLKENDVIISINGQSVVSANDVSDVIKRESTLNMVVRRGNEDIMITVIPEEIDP
TCR-CD3 inh = inhibitors of human TCR-CD3 interaction, primary screen, biochemical, fluorescence, TAMRA-labeled TCR probe | hit rate 0.37% among 360,000 | inhibition, % at 9.4 µM | AID 651800, 2012; in the data active means inhibition above about 19%;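 further: recombinant mutant TCR 2C K166C tagged with TAMRA read by polarization; 0% = receptor in buffer alone and 100% = receptor with positive control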
ABHD4 inh = ABHD4 inhibitors, primary screen, biochemical, fluorescence polarization, mouse; purified mABHD4, FP-Rh probe fluorescence polarization; inhibition, % at 8.92 µM; hit rate 0.54% among 370,000;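 active means inhibition exceeding the mean over every tested compound plus 3 SD, cut at about 30% in these data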;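 further: 0% = plate median of compound wells and 100% = S159A mutant with DMSO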
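Doses – 8.92 µM, single dose · Material – wild-type mouse ABHD4 protein · Replication – single well per compound (singlicate) · Measure – percent inhibition of probe binding, normalized to plate controls · Schedule – 45 min compound pre-incubation plus 60 min probe step, 25 °C · Detection – fluorescence polarization with parallel and perpendicular emission, 525/598 nm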
PAD4 FP inh = human PAD4 inhibitors, primary screen, biochemical, fluorescence polarization, 1536-well format. inhibition, % at 6.36 µM. AID 485272, 2010. hit rate 0.41% among 330,000. recombinant PAD4, RCA probe fluorescence polarization;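 active means percent inhibition above a cutoff equal to the mean of all tested compounds plus 3 SD, cut at about 15% in these data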;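 further: 0% = PAD4 with RCA probe and DMSO and 100% = probe without PAD4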
TDP2 absorb = human TDP2 enzyme inhibitors, primary screen, biochemical, epi absorbance, recombinant enzyme | Tyrosyl-DNA phosphodiesterase 2 (Homo sapiens), O95551 | T5PNP hydrolysis, p-nitrophenol absorbance 415 nm | inhibition, % at 12.8 µM | hit rate 0.34% among 370,000 | AID 720702, 2013;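 active means inhibition above the mean of all tested compounds plus 3 SD, set per campaign, cut at about 25% in these data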;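 further: 0% = DMSO with enzyme and 100% = buffer with substrate but no TDP2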
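test system = human TDP2 enzyme | input = TDP2 enzyme at 120 nM final | medium = 50 mM Tris-HCl pH 7.5 with Mg2+, KCl, DTT, BSA | also added = T5PNP substrate, 5 mM | times = 2 h at 37 °C | technique = epi absorbance | benchmarks = high control without enzyme, low control DMSO plus TDP2 | replication = each compound tested once, singlicate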
TDP2 confirm = human TDP2 enzyme inhibitors, retest, confirmation, biochemical, epi absorbance, recombinant enzyme | shares compounds with TDP2 absorb | hit rate 22% among 1,100 | AID 743263, 2014 | inhibition, % at 12.8 µM | absorbance read-out; in the data active means inhibition above about 25%;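 further: 0% = vehicle with enzyme and 100% = no enzyme buffer only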
An asterisk follows results filed as active; / = no result shown. Only some compounds are listed: those with a hit (about 2% of all), similar ones and a draw of the others.

SMILES | SIAE primary | HTRA1 inh | TCR-CD3 inh | ABHD4 inh | PAD4 FP inh | TDP2 absorb | TDP2 confirm
CCc1ccc(NC(=O)Nc2cc(C(=O)NCC3CCCO3)ccc2N2CC3CC(C2)c2cccc(=O)n2C3)cc1 (centres undefined) | -2 | -5 | 6 | -5 | 0 | 25* | 2
CCN1CCc2c(sc(N)c2C#N)C1 | -18 | 3 | 1 | -9 | -10 | -6 | /
Cc1ccc(S(=O)(=O)N2CCN(C(=O)CSc3ncn[nH]3)CC2)c(C)c1 | 10 | 2 | 6 | -3 | -3 | 6 | /
COc1cc(O)c(NC(C)=O)c2nonc12 | 3 | 5 | -1 | 3 | 9 | 48* | 24
O=[N+]([O-])c1cc(C(F)(F)F)ccc1NC1CCN(Cc2ccccc2)C1 (centres undefined) | 8 | -5 | 0 | -2 | -4 | 7 | /
CC(=O)Nc1ccc(/C=C2\CCc3ccccc3C2=O)cc1 | -9 | -12 | 0 | -1 | -2 | 26* | -9
Cc1ccc(Nc2nc(N)nc(CN3CCCCCC3)n2)c(C)c1 | -1 | -10 | 3 | -2 | -1 | 38* | -3
CC(C)(C)n1ncc2c(=O)n(CC(=O)c3ccc(Cl)cc3)cnc21 | -6 | -1 | 4 | -10 | -4 | -7 | /
COc1ccc2c(c1)Cc1sc(NC(C)=O)nc1-2 | 7 | 3 | 8 | 4 | -14 | 49* | 29*
CCOc1cc(N2CCOCC2)c(OCC)cc1NC(=O)c1ccc(-n2ccnc2)c([N+](=O)[O-])c1 | 1 | 6 | 5 | 1 | 0 | 7 | /
Nc1cccc2c1C(=O)N(CCOc1ccccc1F)C2=O | -3 | -7 | 4 | -8 | -2 | -8 | /
CCc1nnc(N/N=C/c2cc(C)c(C)cc2C)n1N | 3 | 1 | -4 | 10 | / | 65* | 8
Cc1ccc(NC(=O)C2C(=O)N(C)c3ccccc32)cc1 (centres undefined) | 0 | 2 | 2 | -5 | 0 | 1 | /
Cc1c(C(=O)NCCN(C)C)n(C)c(=O)c2ccccc12 | 9 | / | -2 | 2 | / | -6 | /
O=C(N/N=C/c1cc(Cl)ccc1O)c1cccnc1 | 8 | 6 | 1 | 6 | -1 | 60* | -13
O=C(COC(=O)C1CC2C=CC1C2)Nc1cccc(S(=O)(=O)N2CCOCC2)c1 (centres undefined) | 3 | -3 | 5 | 3 | 2 | -13 | /
O=C(CCC(=O)N1CCCC1)N1CCCC1 | 9 | 0 | 12 | 5 | -9 | 5 | /
O=C1C(=O)c2ccccc2C([O-])=C1[n+]1ccccc1 | -3 | 3 | -1 | -1 | -10 | 22 | /
CCCc1nc2c(=O)n(C)c(=O)nc-2n(C)n1 | -5 | 29 | -5 | 1 | / | 95* | 87*
Fc1ccc(Nc2cncc(-c3ccsc3)c2)cc1Cl | -3 | / | -5 | 4 | / | 81* | 52*
COc1ccc2c(c1)c(C)cc[n+]2Cc1ccccc1 | 6 | 7 | 2 | 2 | / | -9 | /
CN(C)c1ccc(CC(=O)N2CCCC(c3cc(C(=O)Nc4ccc(F)c(Cl)c4)no3)C2)cc1 (centres undefined) | 4 | / | -3 | 0 | / | -12 | /
CN=c1scc(C)n1/N=C/c1ccc(O)cc1 | 4 | 9 | 4 | -5 | 2 | -6 | /
O=C(NC(=S)Nc1ccccc1Cl)c1cncc(Br)c1 | -5 | -1 | -2 | -1 | -3 | 27* | -4
COc1ccc(CCNC(=O)c2cc(C)oc2C)cc1 | 6 | -7 | 4 | 2 | -7 | 0 | /
SMILES | SIAE primary | HTRA1 inh | TCR-CD3 inh | ABHD4 inh | PAD4 FP inh | TDP2 absorb | TDP2 confirm
COc1ccc(N2CCN(C(CNC(=O)CC(C)(C)C)c3ccc4c(c3)OCO4)CC2)cc1 (centres undefined) | -1 | 2 | 7 | -6 | 1 | -1 | /
CCOCCCNC(=O)Cn1cc2c(n1)-c1c(oc(C(=O)N3CCCC3)c1C)CC2 | 5 | 4 | -10 | -5 | / | 38* | -7
CCOC(=O)N1CCN(C2=C(NS(=O)(=O)c3ccccc3)C(=O)c3ccccc3C2=O)CC1 | 5 | 8 | -7 | -7 | -7 | 64* | 11
CC(=O)NC(Cc1ccc(F)cc1)C(=O)NC1CCN(C(=O)Nc2ccc(F)cc2)CC1 (centres undefined) | 3 | 6 | 7 | -2 | 0 | 25* | 2
Cc1c(Cc2ccccc2)c(=O)oc2cc(OCC(=O)NCC(O)c3ccccc3)ccc12 (centres undefined) | -1 | -17 | 3 | 1 | 4 | 30* | 5
O=C(Nc1ccccc1)/C(=C/c1ccc([N+](=O)[O-])cc1)NC(=O)c1ccco1 | -4 | 1 | 4 | -5 | -4 | 25* | 3
CCN(CCCNS(=O)(=O)c1cc(-c2cc(C)no2)ccc1C)Cc1ccccc1 | 4 | -6 | -4 | 3 | -3 | 47* | -1
CC(CCc1ccccc1)NC(=O)CNC(=O)N1CC(=O)Nc2ccccc21 (centres undefined) | 3 | -2 | -2 | -1 | -1 | 25* | 9
O=C(NCc1ccccc1)c1ccc(NC(=O)C2CCCO2)cc1 (centres undefined) | 0 | 1 | 0 | 5 | -1 | 5 | /
O=C(O)c1ccccc1-c1c2cc(I)c(=O)c(I)c-2oc2c(I)c(O)c(I)cc12 | -292 | -149 | -258 | -243 | -123 | 28* | 40*
COC(=O)CCC(=O)OC1(C)C(=O)C=C2C=C(C3CC3)N(C(CO)CO)C=C2C1=O (centres undefined) | 1 | -2 | 10 | 9 | -5 | 30* | 14
Cc1ccc(S(=O)(=O)N(C)C)cc1NC(=O)c1cccs1 | -7 | / | 0 | -3 | -1 | -10 | /
CC1CCCCN1c1nc(-c2ccncc2)nc2ccccc12 (centres undefined) | -3 | -22 | -1 | -18 | 3 | -13 | /
CN(C)c1cccc(C(=O)OCC(=O)N(Cc2ccccc2)C2CCS(=O)(=O)C2)c1 (centres undefined) | 11 | -2 | 15 | 6 | 0 | 38* | -11
CCN(CC)CCCNC(=O)c1oc(=O)c2ccccc2c1-c1ccc(C)cc1 | -1 | / | / | 1 | / | -4 | /
CC(C)(C)c1ccc(SCCc2cccnc2)cc1 | 2 | 7 | 5 | -2 | 3 | 0 | /
O=C(CNC(=O)c1ccccc1Cl)NCCc1cccs1 | 2 | -5 | -6 | 3 | -3 | -3 | /
COc1c2c(cc3c1C(CC(O)Cc1ccccc1)N(C)CC3)OCO2 (centres undefined) | 7 | 3 | -4 | 10 | -1 | 25* | -2
Cn1ccc2c(N3c4ccccc4CCc4ccccc43)cc3c(c21)C1CCC3O1 (centres undefined) | 8 | / | -3 | 18 | / | 28* | 3
CSC1=NC(=O)/C(=C\c2cccc3ccccc23)S1 | -21 | -26 | 0 | -32 | -4 | 25* | 0
